Insulin prom inh: inhibitors of insulin promoter-driven GFP, primary screen, imaging, TRM-6 cells (human fetal islet line), eGFP reporter, cell count; reporter expression induced with tamoxifen; 0.9% of 130,000 active; inhibition, % at 2 µM; AID 1273, 2008;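 active means inhibition above the mean plus 3 SD, with well images judged a real hit on visual review, cut at about 60% in these data, passing the limit was not always enough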
RAM network inh: inhibitors of the yeast RAM network, primary screen, dse1pr::URA3 reporter, 5-FOA selection; inhibition, % at 50 µM; S. cerevisiae dse1pr::URA3 reporter, 5-FOA growth OD615, 2 d; analog-sensitive cbk1-as2 kinase mutant strain; 1.8% of 190,000 active;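 active means inhibition above a set limit, 3 SD over mean compound inhibition, cut at about 8.4% in these data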;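 further: 0% = DMSO-only wells with no growth and 100% = 10 µM 1-NA-PP1 full growth; inhibition rescues growth on 5-FOA so higher OD means more RAM inhibition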
Yeast life ext: compounds extending yeast replicative lifespan, primary screen, S. cerevisiae, OD615; S. cerevisiae growth with nicotinamide; deaD strain in restrictive glucose medium; inhibition of the nicotinamide effect, % at 10 µM; 0.68% of 130,000 active;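 active means inhibition above a set limit, placed 3 SD over the median of all compounds, cut at about 26% in these data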;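 further: 0% = nicotinamide-treated wells and 100% = cells grown without nicotinamide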
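assay system = DeaD-strain S. cerevisiae | measured by = absorbance at 615 nm | probe or stimulus = nicotinamide 1.5 mM | buffer or medium = CSMM-D glucose medium, restrictive | times = 48 h at 30 °C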
Yeast growth inh: growth inhibitors of yeast BB579 in restrictive medium, primary screen, yeast lifespan-shortening project, S. cerevisiae; inhibition, % at 10 µM; 0.51% of 140,000 active; OD615, 48 h; AID 804, 2007;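 active means inhibition above a set limit, 3 SD over the mean compound inhibition, cut at about 44% in these data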
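Test system: S. cerevisiae DeaD strain BB579 yeast; Medium: restrictive CSMM-D medium; Compound: one dose, 10 µM compound with 0.25% DMSO; Incubation: 4 h cell preincubation, 48 h compound exposure, 30 °C humidified; Signal: OD at 615 nm; Benchmarks: amphotericin B at 10 µg/mL as positive control.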
HMGR II inh: inhibitors of E. faecalis class II HMGR, primary screen, biochemical, Enterococcus faecalis | AID 1066, 2008 | inhibition, % at 10 µM | 0.41% of 190,000 active | HMG-CoA reductase (Enterococcus faecalis, mvaE) | purified E. faecalis HMGR, NADPH absorbance 340 nm kinetic;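 active means inhibition above a set limit, the median over all tested compounds plus 3 SD, cut at about 9.5% in these data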;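 further: enzyme runs in reverse so mevalonate oxidation gives rising NADPH absorbance; 0% = complete reaction with DMSO and 100% = background rate lacking mevalonate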
Starred values were filed as active, the others as inactive. Compounds with a hit are over-represented: about 3.7% of the library has one in this group of screens.

Cc1ccc(S(=O)(=O)N2CCCC2C(=O)OCc2ccco2)cc1 (stereo not given) was read as Insulin prom inh inactive, RAM network inh 3, Yeast life ext -22, Yeast growth inh -24 and HMGR II inh -4.
For O=C1Nc2ccccc2S/C1=C/Nc1cccc(Cl)c1 the results were RAM network inh 8.4*, Yeast life ext -7, Yeast growth inh -1 and HMGR II inh 0.
`Cc1c(C(=O)OCC(=O)Nc2ccc(C(N)=O)cc2)cccc1[N+](=O)[O-]` gave RAM network inh 4 and HMGR II inh -2.
COc1cc(-c2noc(CCCC(=O)NC3CCCCC3)n2)cc(OC)c1OC was read as Insulin prom inh 46, RAM network inh 0, Yeast life ext -6, Yeast growth inh -27 and HMGR II inh -12.
`Cc1cccc(NC(=S)N=Nc2c(O)n(CN3CCOCC3)c3ccccc23)c1C` gave Insulin prom inh 78*, RAM network inh 4, Yeast life ext -1, Yeast growth inh 10 and HMGR II inh 0.
Screening CCOC(=O)N1CCC(N(CCN(C)C)C(=S)Nc2ccc(Oc3ccccc3)cc2)CC1 returned Insulin prom inh -91, RAM network inh 3 and HMGR II inh 0.
`CNC(=O)c1ccc(-n2cccn2)nc1` gave Insulin prom inh 48, RAM network inh 2 and HMGR II inh -4.
For O=C(COC(=O)c1cccc(S(=O)(=O)NCc2ccccc2)c1)c1ccc2c(c1)OCCO2 the results were RAM network inh 7, Yeast life ext 0, Yeast growth inh -41 and HMGR II inh -5.
Screening Cc1[nH]n(-c2ccccc2)c(=O)c1N=Nc1cccc(S(=O)(=O)N2CCOCC2)c1 returned RAM network inh 4, Yeast life ext 5, Yeast growth inh -17 and HMGR II inh -7.
Screening CC1(C)CC(=O)C(C=NCCN2CCN(C(=S)Nc3ccccc3)CC2)=C(O)C1 returned Insulin prom inh 27, RAM network inh 1, Yeast life ext -17, Yeast growth inh -19 and HMGR II inh -3.
For CC(=O)c1ccccc1OC(=O)CCN1C(=O)C2C3C=CC(C4CC34)C2C1=O (stereo not given) the results were RAM network inh 1 and HMGR II inh -3.
`CC1=CC(=O)C=C(C)C1=NOS(=O)(=O)c1ccccc1` gave Insulin prom inh inactive, RAM network inh -2, Yeast life ext -28, Yeast growth inh 100* and HMGR II inh -4.
For O=C1C(=O)N(Cc2ccccc2)C(=O)N1CCOc1ccccc1 the results were RAM network inh 2 and HMGR II inh -3.
For CCN(CC)c1ccc(/C=C2\C(=O)c3ccc(C(=O)O)cc3C2=O)cc1 the results were Insulin prom inh 0, RAM network inh 10*, Yeast life ext 3, Yeast growth inh -62 and HMGR II inh -2.
Screening Cc1ccccc1C(=O)N/N=C/c1ccc([N+](=O)[O-])s1 returned Insulin prom inh -427, RAM network inh 1, Yeast life ext -4, Yeast growth inh -17 and HMGR II inh -1.
`Cc1sc2nc(SCC(=O)NCc3cccs3)[nH]c(=O)c2c1C` gave Insulin prom inh 91*, RAM network inh 1, Yeast life ext -23, Yeast growth inh -34 and HMGR II inh -2.
`CN(C)c1ccc(/C=C(\Cl)c2nc3ccccc3s2)cc1` gave Insulin prom inh -48, RAM network inh 8.6*, Yeast life ext 0, Yeast growth inh -52 and HMGR II inh -3.
CC1Cc2ccccc2N1C(=O)CSc1nnnn1Cc1ccccc1 (stereo not given) was read as Insulin prom inh 19, RAM network inh 8.7*, Yeast life ext 3, Yeast growth inh -23 and HMGR II inh 3.
O=C(Nc1ccccc1O)c1c(O)c2c([nH]c1=O)CCCC2 was read as RAM network inh 3 and HMGR II inh -5.
CC(C)c1nc(NCCO)c2nnn(Cc3ccccc3)c2n1 was read as RAM network inh 1 and HMGR II inh -1.
For O=C(c1ccc(C(=O)N2CCCc3ccccc32)s1)N1CCCc2ccccc21 the results were Insulin prom inh -53, RAM network inh 0, Yeast life ext -17, Yeast growth inh 84* and HMGR II inh 2.
Screening O=C(c1ccco1)N(CCC(c1ccccc1)c1ccco1)Cc1ccccc1 (stereo not given) returned Insulin prom inh -7, RAM network inh 11*, Yeast life ext 9, Yeast growth inh -29 and HMGR II inh -4.
Screening Cc1cc(C(=O)NCC2COc3ccccc3O2)c2ccccc2n1 (stereo not given) returned Insulin prom inh 83*, RAM network inh 0 and HMGR II inh -3.
`O=C(COn1nnc2ccccc21)N1CCN(Cc2ccccc2)CC1` gave Insulin prom inh 56, RAM network inh 0 and HMGR II inh -10.
Screening CN(C)N=C1c2cc(S(=O)(=O)N3CCOCC3)ccc2-c2ccc(S(=O)(=O)N3CCOCC3)cc21 returned RAM network inh 4, Yeast life ext 4, Yeast growth inh -39 and HMGR II inh 3.
`CCOC(=O)N/N=C/c1ccc(OCCSc2ccc(Cl)cc2)c(OC)c1` gave Insulin prom inh 26, RAM network inh 9.9*, Yeast life ext 10, Yeast growth inh -20 and HMGR II inh -4.
For N#Cc1c(-c2ccccc2Cl)cc(-c2ccccc2)[nH]c1=S the results were RAM network inh 4 and HMGR II inh 1.
Cc1ccc2nc(NC(=O)CNS(=O)(=O)c3ccc(Br)s3)sc2c1 was read as RAM network inh 3, Yeast life ext -5, Yeast growth inh -24 and HMGR II inh -2.
For O=[N+]([O-])C(/C=C(\Cl)[N+](=O)[O-])=C1N(Cc2ccc(Cl)nc2)CCN1Cc1ccc(Cl)nc1 the results were Insulin prom inh -75, RAM network inh 5, Yeast life ext -12, Yeast growth inh -22 and HMGR II inh 13*.
For Cc1nc2ccsc2c(=O)n1-c1ccc(Cl)cc1 the results were Insulin prom inh 27, RAM network inh 1, Yeast life ext 1, Yeast growth inh -16 and HMGR II inh 2.
O=C(N/N=C/c1ccc(F)cc1)c1c(O)c2ccccc2[nH]c1=O was read as RAM network inh 0, Yeast life ext 57*, Yeast growth inh -8 and HMGR II inh 5.
For CC1CN(C(=S)NC(=O)C2CCCCC2)CC(C)O1 (stereo not given) the results were Insulin prom inh -3, RAM network inh 0, Yeast life ext -1, Yeast growth inh -8 and HMGR II inh -2.
Screening CCn1c(=O)[nH]c2cc(C(=O)Nc3cc(C)cc(C)c3)ccc2c1=O returned RAM network inh 3 and HMGR II inh -4.

Screening results as filed in PubChem BioAssay.
